Screening results deposited in PubChem by Johns Hopkins Ion Channel Center.
Sampled rows, rich in hits. Any-hit rate of the full collection: about 2.3%.
TRPC4 agonist: activators of mouse TRPC4 channel | HEK293 TRPC4beta/mu-opioid, Fluo4 calcium fluorescence; hits give high values | Q9QUQ5 | B-score at 10 µM | AID 2237 | actives 0.49% (n = 310,000);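 active means B-score above 5 SD of library B-scores, and initial fluorescence ratio not above library mean plus 5 SD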;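 further: positive B-score marks a calcium rise read as TRPC4 activation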
Target sequence (Q9QUQ5 whole entry, looked up): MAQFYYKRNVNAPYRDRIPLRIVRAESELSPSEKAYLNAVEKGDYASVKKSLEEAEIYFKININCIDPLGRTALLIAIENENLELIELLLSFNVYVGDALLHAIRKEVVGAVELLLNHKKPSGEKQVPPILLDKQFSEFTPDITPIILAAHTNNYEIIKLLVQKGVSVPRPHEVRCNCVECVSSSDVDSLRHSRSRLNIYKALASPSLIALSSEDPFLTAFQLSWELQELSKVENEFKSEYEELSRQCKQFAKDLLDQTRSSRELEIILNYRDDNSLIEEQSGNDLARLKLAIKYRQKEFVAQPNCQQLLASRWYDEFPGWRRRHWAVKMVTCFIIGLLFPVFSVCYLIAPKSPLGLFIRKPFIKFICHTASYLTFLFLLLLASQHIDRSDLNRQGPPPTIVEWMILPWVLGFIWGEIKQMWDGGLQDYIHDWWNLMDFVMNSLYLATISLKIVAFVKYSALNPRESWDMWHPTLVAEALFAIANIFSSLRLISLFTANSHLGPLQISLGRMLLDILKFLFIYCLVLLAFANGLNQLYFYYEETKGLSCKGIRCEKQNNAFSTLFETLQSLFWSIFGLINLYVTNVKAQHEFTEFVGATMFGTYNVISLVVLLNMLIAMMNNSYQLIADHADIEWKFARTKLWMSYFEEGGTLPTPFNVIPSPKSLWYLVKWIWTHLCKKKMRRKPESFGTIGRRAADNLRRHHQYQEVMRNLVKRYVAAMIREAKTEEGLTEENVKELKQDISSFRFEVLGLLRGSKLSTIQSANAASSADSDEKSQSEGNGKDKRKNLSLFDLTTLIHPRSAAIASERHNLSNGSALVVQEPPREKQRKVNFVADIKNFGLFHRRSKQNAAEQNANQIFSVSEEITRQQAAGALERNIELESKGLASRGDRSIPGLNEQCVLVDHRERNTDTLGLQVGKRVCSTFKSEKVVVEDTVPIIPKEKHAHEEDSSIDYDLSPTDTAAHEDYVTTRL
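system = HEK293 cells stably co-expressing mouse TRPC4beta and mu-opioid receptor | schedule = Fluo4 dye loading 45 min at room temperature, 110 s recording | measure = B-scored integrated calcium fluorescence ratio | signal = Fluo4 calcium-sensitive dye fluorescence, kinetic, 1 Hz baseline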
TRPC6 act: activators of mouse TRPC6 channel; HEK293-TRPC6 membrane potential dye fluorescence; hits give high values; B-score at 10 µM; actives 0.13% (n = 310,000); AID 2550;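 active means B-score of the integrated fluorescence ratio above library mean plus 3 SD, and starting fluorescence ratio within library mean plus 5 SD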;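 further: higher score means more depolarization so channel activation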
TRPC6 inh: mouse TRPC6 channel inhibition; actives 1.1% (n = 310,000); B-score at 10 µM; HEK293-TRPC6, membrane potential dye, ACh-evoked depolarization; hits give low values; Q61143;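 active means B-score under library mean minus 3 SD, initial fluorescence not abnormally high, positive integrated signal ratio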;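 further: B-score derived from integrated fluorescence ratio over the kinetic read; more negative B-score means stronger inhibition of depolarization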
TRPC4 PAM: allosteric potentiators of mouse TRPC4 channel; AID 2227; actives 0.42% (n = 310,000); B-score at 10 µM; HEK293 TRPC4beta/mu-opioid, DAMGO EC20, Fluo-4 Ca2+ flux; hits give high values;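 active means B-score of calcium response area above 5 SD of library B-scores, with initial fluorescence ratio within 5 SD of library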;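 further: B-score of integrated fluorescence ratio over time as area under calcium response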
TRPC4 block: TRPC4 (mouse) channel inhibition; B-score at 10 µM; actives 0.39% (n = 300,000); HEK293 TRPC4beta/mu-opioid, DAMGO-evoked Fluo4 calcium flux; hits give low values; Q9QUQ5;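 active means B-score over 3 SD under the library average, no early fluorescence shift, positive overall ratio signal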
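Test system – stable TRPC4beta/mu-opioid receptor HEK293 cells · Probe or stimulus – DAMGO, a submaximal dose followed by a maximal one · Dosing – one concentration per compound · Signal – Fluo4 calcium fluorescence by kinetic imaging, 5 s 1 Hz baseline · Evaluation – per-well B score of integrated baseline-normalized Fluo4 ratio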
TRPC4 sel inh 2: second check of whether TRPC6 inhibitors also affect mouse TRPC4; inhibition, % at 10 µM; actives 42% (n = 920); HEK293 TRPC4/MOR, membrane potential dye fluorescence; channel activated by saturating DAMGO dose; shares compounds with TRPC6 inh;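 active means compounds whose fluorescence signal differed from control wells by over 3 SD, either direction, in both duplicate plates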
TRPC4 spec: selectivity of TRPC6 inhibitors: effect on mouse TRPC4; shares compounds with TRPC6 inh; HEK293 TRPC4/mu-opioid, membrane potential fluorescence; activity change, negative = inhibition, % at 10 µM; actives 61% (n = 920); AID 2777;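 active means rise or fall in signal beyond 3 SD of buffer-only wells in both replicate plates, either sign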;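 further: integrated kinetic ratio of fluorescence range over baseline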
HEK293 MPD ctr 2-1: second check of TRPC6 inhibitor effects in parental HEK293 cells | shares compounds with TRPC6 inh | signal change vs control, % at 10 µM | actives 31% (n = 920) | parental HEK293 membrane potential dye fluorescence; maximal acetylcholine challenge after compound addition;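 active means membrane potential signal moving either way by over 3 SD of the maximum-effect control, in both duplicate plates, meaning non-specific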
HEK293 MPD ctr-1: parental HEK293 nonspecific activity of TRPC6 inhibitors; shares compounds with TRPC6 inh; actives 60% (n = 920); parental HEK293 membrane potential dye fluorescence; membrane potential signal change, % at 10 µM;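 active means membrane potential signal shifting up or down by more than 3 SD of buffer-only wells, on both duplicate plates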
HEK293 MPD ctr-2: checks TRPC6 modulator effects in parental HEK293 cells | shares compounds with TRPC6 inh | membrane potential dye fluorescence | membrane potential signal change, % at 10 µM | actives 51% (n = 2,400) | AID 488924;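 active means membrane potential signal moves up or down beyond 5 SD from buffer-only wells, on both duplicate plates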
HEK293 MPD ctr 2-2: second check of TRPC6 modulator effects in parental HEK293 cells | AID 488926 | actives 14% (n = 2,400) | inhibition, % at 10 µM | membrane potential dye fluorescence; after compound, maximal acetylcholine stimulation | shares compounds with TRPC6 inh;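 active means membrane potential signal drops by more than 5 SD from the mean control signal, in both duplicate plates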;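 further: plate controls were acetylcholine ECmax control wells for no effect and buffer only wells for full effect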
TRPC4/MOR mod: selectivity of TRPC6 modulators against mouse TRPC4. shares compounds with TRPC6 inh. HEK293 TRPC4/mu-opioid, membrane potential fluorescence. percent change from control (negative = decrease, positive = increase), % at 10 µM. actives 69% (n = 2,400). AID 488927;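 active means membrane potential signal moved up or down beyond 5 SD of buffer control wells, in both duplicate plates, actives on both sides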;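 further: plate controls were assay buffer wells for no effect and DAMGO maximal-effect wells for full effect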
TRPC4 ctr inh 2: second selectivity test of TRPC6 modulators against mouse TRPC4. inhibition, % at 10 µM. shares compounds with TRPC6 inh. HEK293 TRPC4/mu-opioid, membrane potential dye fluorescence; stimulated with maximal-effect DAMGO. AID 488928. actives 55% (n = 2,400);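 active means drop in membrane potential signal beyond 5 SD of the control wells in both duplicate plates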;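 further: TRPC4 counter screen for TRPC6 hits run under conditions tuned for TRPC6 not TRPC4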
TRPC6 inh conf: mouse TRPC6 inhibitor confirmation; shares compounds with TRPC6 inh; HEK293-TRPC6, membrane potential dye, ACh-evoked depolarization; inhibition, % at 10 µM; actives 43% (n = 3,300); AID 488960;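 active means fluorescence ratio falls more than 5 SD below the full-stimulation control mean, in both duplicate runs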;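 further: integrated fluorescence ratio of peak minus minimum over baseline after agonist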
TRPC6 act confirm: mouse TRPC6 activator confirmation. shares compounds with TRPC6 inh. HEK293-TRPC6 membrane potential dye fluorescence, FDSS. activation, % at 10 µM. actives 11% (n = 2,800). AID 488961;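 active means ratio signal rise beyond 5 SD above unstimulated control wells' mean, seen in both duplicate runs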;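 further: plate controls were buffer EC0 wells for no effect and acetylcholine ECmax response for full effect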
* hit, by the source's call; i = inactive; · = no result shown.

SMILES	TRPC4 agonist	TRPC6 act	TRPC6 inh	TRPC4 PAM	TRPC4 block	HEK293 MPD ctr-2	HEK293 MPD ctr 2-2	TRPC4/MOR mod	TRPC4 ctr inh 2	TRPC6 inh conf	TRPC6 act confirm	others
O=C(COc1ccccc1)N1c2ccccc2Sc2ccccc21	i	i	i	i	i	·	·	·	·	·	·
CCCCOc1ccc(C(C)NC(=O)C2CCCN(S(=O)(=O)CCC)C2)cc1 (stereo not given)	i	i	i	i	i	·	·	·	·	·	·
CC(=O)N1CC(C)Sc2ccc(S(=O)(=O)NCc3ccc(Cl)cc3)cc21 (stereo not given)	i	i	i	i	i	·	·	·	·	·	·
COP(=O)(OC)c1nc(-c2ccc([N+](=O)[O-])cc2)oc1N1CCCCC1	i	19.4*	-7.1*	i	i	618.5%*	198.0%*	120.0%*	51.0%*	84.5%*	229.5%*
Cc1ccc(S(=O)(=O)n2cnc(C)c2)cc1	i	i	-8.24*	i	i	·	·	·	·	i	i	TRPC4 sel inh 2=i;TRPC4 spec=i;HEK293 MPD ctr 2-1=i;HEK293 MPD ctr-1=i
O=C(Nc1cc(C(F)(F)F)ccc1Cl)c1ccncc1	i	i	i	i	i	·	·	·	·	·	·
COc1ccccc1N1CCN(Cc2ccc(O)c3ncccc23)CC1	i	i	-7.64*	i	i	·	·	·	·	i	i	TRPC4 sel inh 2=i;TRPC4 spec=i;HEK293 MPD ctr 2-1=i;HEK293 MPD ctr-1=i
CN(C)CCOC(=O)/C(=C/c1cn(C)c2ccccc12)NC(=O)c1ccccc1	i	i	-7.7*	i	i	·	·	·	·	i	i	TRPC4 sel inh 2=i;TRPC4 spec=i;HEK293 MPD ctr 2-1=i;HEK293 MPD ctr-1=i
CN1CCN(S(=O)(=O)c2ccc(NC(=O)c3cccc(F)c3)cc2)CC1	i	i	i	i	i	·	·	·	·	·	·
Cc1cc(N2CCN(C)CC2)nc(N2CCOCC2)n1	i	i	-5.71*	i	i	-246.0%*	i	-44.5%*	31.0%*	i	i
CN1CCN(c2nc(-c3cccnc3)nc3ccccc23)CC1	i	i	-8.09*	i	i	-320.5%*	69.0%*	-57.0%*	66.5%*	56.5%*	i
CN(C)CCOC(=O)C12CC3CC(CC(C3)C1)C2	i	i	i	i	i	·	·	·	·	·	·
CN(C)CCNc1ncnc2c1cnn2-c1ccc(Cl)cc1	i	i	-5.2*	i	i	i	i	i	31.0%*	45.5%*	i
